Laboratory results: ChEMBL document CHEMBL1126006, “Synthesis, specificity, and antifungal activity of inhibitors of the Candida albicans delta 24-sterol methyltransferase” (J Med Chem, 1992)
In brackets after ≈: the same amount, converted by molar mass.

Experiments:
Candida albicans [1] = test: In vitro Minimum inhibitory concentration was determined by microbroth dilution assay on Candida albicans; type: functional
How it was run: (§1)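 Microbroth dilution, 4×10^3 cells/mL (C. albicans B311; C. tropicalis and T. glabrata clinical isolates, pre-grown 18 h at 35 °C and washed) in YNB with asparagine and glucose, pH 5.5; 0.10–100 μg/mL drug, 1% DMSO final; 24 h at 35 °C, quadruplicate wells. MIC read visually as first concentration with marked growth reduction; geometric mean reported.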

Candida albicans [2] = test: In vitro Minimum lethal concentration was determined by microbroth dilution assay on Candida albicans; type: functional
How it was run: (§2)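 C. albicans strain B311; C. tropicalis and T. glabrata were clinical isolates. Yeasts were pregrown 18 h at 35 °C, 125 rpm, in the test medium, saline-washed three times and counted by hemocytometer. Assay medium was YNB with 0.15% asparagine and 2% glucose, pH 5.5. Final drug 0.10 to 100 μg/mL, 1% DMSO, 4×10^3 cells/mL, quadruplicate wells, 35 °C for 24 h. MLC = first concentration whose subculture (Sabouraud agar, 48 h, 35 °C) gave ≤50 CFU/mL; geometric mean reported.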

Candida tropicalis [3] = test: In vitro Minimum inhibitory concentration was determined by microbroth dilution assay on Candida tropicalis; type: functional; how it was run: as §1
Candida tropicalis [4] = test: In vitro Minimum lethal concentration was determined by microbroth dilution assay on Candida tropicalis; type: functional; how it was run: as §2
Candida albicans [5] = test: Compound was tested for the inhibition of delta24-sterol Methyl transferase
How it was run: (§3)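 Microsomes from C. albicans ATCC 28367, 0.20 mg microsomal protein per assay; desmosterol as sterol substrate, SAM 25 μM; standard assay pH 7.5. Reversible inhibition patterns and constants fitted by Cleland COMP/NONCOMP, or otherwise by a parabolic competitive inhibition equation, which gives the alpha cooperativity factor for binding of two inhibitor molecules.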

Candida albicans [6] = test: Inhibition type against delta 24-sterol Methyl transferase; how it was run: as §3
Nakaseomyces glabratus [7] = test: In vitro Minimum lethal concentration was determined by microbroth dilution assay on Torulopsis glabrata; type: functional; how it was run: as §2
Nakaseomyces glabratus [8] = test: In vitro Minimum inhibitory concentration was determined by microbroth dilution assay on Torulopsis glabrata; type: functional; how it was run: as §1
Candida albicans [9] = tested on: Candida albicans
Candida albicans [10] = test: Alpha factor which describes the cooperativity of binding of 2 identical inhibitor molecules.; how it was run: as §3
Candida albicans [11] = test: Compound was tested for the inhibition of Delta 24-sterol-C-methyl-transferase; how it was run: as §3

Compound: C[C@H](CCc1ncc[nH]1)C1CC[C@@]2(C)C3=C(CC[C@]12C)[C@@]1(C)CC[C@H](O)C(C)(C)C1CC3 (some centres not stated)
- MIC (Candida albicans [1]): 1.6 µg/mL (≈ 3.65 µM)
- MLC (Candida albicans [2]): >100 µg/mL
- MIC (Candida tropicalis [3]): > 100 µg/mL
- MLC (Candida tropicalis [4]): >100 µg/mL
- Kis (Candida albicans [5]): 11 nM
- Inhibition type (Candida albicans [6]): Noncompetitive
- MLC (Nakaseomyces glabratus [7]): >100 µg/mL
- MIC (Nakaseomyces glabratus [8]): > 100 µg/mL
- Kii (Candida albicans [9]): 25 nM

Compound: CC(C)[S+](C)CC[C@@H](C)C1CC[C@@]2(C)C3=C(CC[C@]12C)[C@@]1(C)CC[C@H](O)C(C)(C)C1CC3 (some centres not stated)
- Alpha c (Candida albicans [10]): 0.02
- Kis (Candida albicans [5]): 21 nM
- Inhibition type (Candida albicans [6]): Parabolic competitive

Compound: CC(C)SCC[C@@H](C)C1CCC2C3CC=C4C[C@@H](O)CC[C@]4(C)C3CC[C@@]21C (some centres not stated)
- MIC (Candida albicans [1]): 50 µg/mL (≈ 124 µM)
- MLC (Candida albicans [2]): >100 µg/mL
- MIC (Candida tropicalis [3]): > 100 µg/mL
- MLC (Candida tropicalis [4]): >100 µg/mL
- Kis (Candida albicans [11]): 1500 nM
- Inhibition type (Candida albicans [6]): Competitive
- MLC (Nakaseomyces glabratus [7]): >100 µg/mL
- MIC (Nakaseomyces glabratus [8]): > 100 µg/mL

Compound: CC(C)[S+](C)CC[C@@H](C)C1CCC2C3CC=C4C[C@@H](O)CC[C@]4(C)C3CC[C@@]21C.[I-] (some centres not stated)
- MIC (Candida albicans [1]): 0.2 µg/mL
- MLC (Candida albicans [2]): 50 µg/mL
- MIC (Candida tropicalis [3]): 0.2 µg/mL
- MLC (Candida tropicalis [4]): 6.3 µg/mL
- Kis (Candida albicans [11]): 16 nM
- Alpha c (Candida albicans [10]): 0.05
- Inhibition type (Candida albicans [6]): Parabolic competitive
- MLC (Nakaseomyces glabratus [7]): 50 µg/mL
- MIC (Nakaseomyces glabratus [8]): 1.6 µg/mL

Compound: C[C@H](CCc1nccn1C)C1CC[C@@]2(C)C3=C(CC[C@]12C)[C@@]1(C)CC[C@H](O)C(C)(C)C1CC3 (some centres not stated)
- MIC (Candida albicans [1]): 0.4 µg/mL (≈ 0.884 µM)
- MLC (Candida albicans [2]): >100 µg/mL
- MIC (Candida tropicalis [3]): 12.5 µg/mL (≈ 27.6 µM)
- MLC (Candida tropicalis [4]): 100 µg/mL (≈ 221 µM)
- Kis (Candida albicans [5]): 5 nM
- Inhibition type (Candida albicans [6]): Parabolic competitive
- MLC (Nakaseomyces glabratus [7]): >100 µg/mL
- MIC (Nakaseomyces glabratus [8]): > 100 µg/mL

Compound: CC[S+](CC[C@@H](C)C1CCC2C3CC=C4C[C@@H](O)CC[C@]4(C)C3CC[C@@]21C)C(C)C.[I-] (some centres not stated)
- MIC (Candida albicans [1]): 100 µg/mL
- MLC (Candida albicans [2]): >100 µg/mL
- MIC (Candida tropicalis [3]): 100 µg/mL
- MLC (Candida tropicalis [4]): >100 µg/mL
- Kis (Candida albicans [5]): 500 nM
- Inhibition type (Candida albicans [6]): Parabolic competitive
- MLC (Nakaseomyces glabratus [7]): >100 µg/mL
- MIC (Nakaseomyces glabratus [8]): > 100 µg/mL

Compound: C[C@@H]1[C@H](O)[C@@H](C)/C=C/C=C/C=C/C=C/C=C/C=C/C=C/[C@H](O[C@@H]2O[C@H](C)[C@@H](O)[C@H](N)[C@@H]2O)C[C@@H]2O[C@](O)(C[C@@H](O)C[C@@H](O)[C@H](O)CC[C@@H](O)C[C@@H](O)CC(=O)O[C@H]1C)C[C@H](O)[C@H]2C(=O)O [AMPHOTERICIN B]
- MIC (Candida albicans [1]): 0.2 µg/mL (≈ 0.216 µM)
- MLC (Candida albicans [2]): 0.8 µg/mL (≈ 0.866 µM)
- MIC (Candida tropicalis [3]): 0.2 µg/mL (≈ 0.216 µM)
- MLC (Candida tropicalis [4]): 0.4 µg/mL (≈ 0.433 µM)
- MLC (Nakaseomyces glabratus [7]): 0.4 µg/mL (≈ 0.433 µM)
- MIC (Nakaseomyces glabratus [8]): 0.1 µg/mL (≈ 0.108 µM)

Compound: CC(C)[S+]([O-])CC[C@@H](C)C1CCC2C3CC=C4C[C@@H](O)CC[C@]4(C)C3CC[C@@]21C (some centres not stated)
- Kis (Candida albicans [5]): 20000 nM
- Inhibition type (Candida albicans [6]): Competitive

Compound: CC(C)SCC[C@@H](C)C1CC[C@@]2(C)C3=C(CC[C@]12C)[C@@]1(C)CC[C@H](O)C(C)(C)C1CC3 (some centres not stated)
- Kis (Candida albicans [5]): 72000 nM
- Inhibition type (Candida albicans [6]): Competitive

Compound: C[C@H](CCC(N)=[N+](C)C)C1CC[C@@]2(C)C3=C(CC[C@]12C)[C@@]1(C)CC[C@H](O)C(C)(C)C1CC3 (some centres not stated)
- Kis (Candida albicans [5]): 6 nM
- Inhibition type (Candida albicans [6]): Parabolic competitive

Compound: CC(=O)N1CCN(c2ccc(OCC3COC(Cn4ccnc4)(c4ccc(Cl)cc4Cl)O3)cc2)CC1 (configuration not stated) [KETOCONAZOLE]
- MIC (Candida albicans [1]): 0.1 µg/mL (≈ 0.188 µM)
- MLC (Candida albicans [2]): 12.5 µg/mL (≈ 23.5 µM)
- MIC (Candida tropicalis [3]): 1.6 µg/mL (≈ 3.01 µM)
- MLC (Candida tropicalis [4]): 6.3 µg/mL (≈ 11.9 µM)
- MLC (Nakaseomyces glabratus [7]): 12.5 pug ml-1
- MIC (Nakaseomyces glabratus [8]): 3.1 µg/mL (≈ 5.83 µM)

Compound: C[C@H](CCC(=N)N)C1CC[C@@]2(C)C3=C(CC[C@]12C)[C@@]1(C)CC[C@H](O)C(C)(C)C1CC3.O=S(=O)(O)C(F)(F)F (some centres not stated)
- MIC (Candida albicans [1]): 0.2 µg/mL
- MLC (Candida albicans [2]): 12.5 µg/mL
- MIC (Candida tropicalis [3]): 0.4 µg/mL
- MLC (Candida tropicalis [4]): 12.5 µg/mL
- Kis (Candida albicans [11]): 11 nM
- Alpha c (Candida albicans [10]): 0.06
- Inhibition type (Candida albicans [6]): Parabolic competitive
- MLC (Nakaseomyces glabratus [7]): 50 µg/mL
- MIC (Nakaseomyces glabratus [8]): 3.1 µg/mL
